The source made the active and inactive calls. No cut-off for these calls is given here.
What was measured:
Rattus norvegicus = assay: Antidyslipedic activity in fasted Sprague-Dawley rat assessed as decrease in free fatty acid level at 0.001 mg/kg, po by NEFA C-free fatty acid assay; type: functional, organism-based; design: dose 0.001 mg/kg
Summary of the method: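 Male Sprague-Dawley rats fasted, compound by oral gavage, serial plasma sampling after dosing for free fatty acids over a time course; vehicle-dosed control group.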

[1] = Plasma clearance in dog; type: ADME, organism-based, Canis lupus familiaris
Canis familiaris = assay: Dose normalized Cmax in po dosed dog; type: ADME, organism-based, Canis lupus familiaris; conditions: in vivo
[2] = AUC (0 to 12 hrs) in human at 50 mg, po BID administered on day 1 followed by 2-day wash out period after which dosing continued up to day 11 measured on day 4; type: ADME, organism-based; design: time < 12 hr, dose 50 mg, route oral; conditions: plasma
Summary of the method: (§1)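 Double-blind, placebo-controlled, randomized dose-escalation study in healthy male volunteers, six cohorts of eight (six active, two placebo). Oral dose on day 1, two-day washout, then dosing days 4–11; the 200 mg qd cohort was titrated over days 1–4. Venous blood taken predose and at 0.5–12 h on days 1, 4 and 11; plasma drug measured. τ 12 h (bid), 24 h (qd), 8 h (tid), 6 h (qid).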

[3] = AUC (0 to 12 hrs) in human at 50 mg, po BID administered on day 1 followed by 2-day wash out period after which dosing continued up to day 11 measured on day 11; type: ADME, organism-based; design: dose 50 mg, time < 12 hr, route oral; conditions: plasma; summary of the method: as §1
[4] = AUC (0 to 12 hrs) in human at 100 mg, po BID administered on day 1 followed by 2-day wash out period after which dosing continued up to day 11 measured on day 11; type: ADME, organism-based; design: time < 12 hr, dose 100 mg, route oral; conditions: plasma; summary of the method: as §1
[5] = Apparent half life in human at 175 mg, po QID administered on day 1 followed by 2-days wash out period after which dosing continued up to day 11 measured on day 11; type: ADME, organism-based; conditions: in vivo, read-out: t1/2(app) (converted); summary of the method: as §1
[6] = Drug excretion in human urine assessed as unchanged drug at 50 to 150 mg, po BID in administered on day 1 followed by 2-days wash out period after which dosing continued up to day 11; type: ADME, organism-based; conditions: read-out: Ae
[7] = Cmax in human at 50 mg, po BID administered on day 1 followed by 2-day wash out period after which dosing continued up to day 11 measured on day 11; type: ADME, organism-based; design: dose 50 mg, route oral; conditions: in vivo
Summary of the method: (§2)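 Healthy male volunteers took part in a double-blind, randomized, placebo-controlled dose-escalation study, with cohorts of 8 (6 on drug, 2 on placebo). Each subject got an oral dose on day 1, then a 2-day washout, then dosing on days 4–11. The 200 mg qd group was titrated over days 1–4. Venous plasma was sampled predose and 0.5–12 h postdose on days 1, 4 and 11, and predose on days 5–10 for troughs.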

[8] = Cmax in human at 150 mg, po TID administered on day 1 followed by 2-days wash out period after which dosing continued up to day 11 measured on day 1; type: ADME, organism-based; design: dose 150 mg, route oral; conditions: in vivo; summary of the method: as §2
[9] = Cmax in human at 150 mg, po TID administered on day 1 followed by 2-days wash out period after which dosing continued up to day 11 measured on day 4; type: ADME, organism-based; design: dose 150 mg, route oral; conditions: in vivo; summary of the method: as §2
[10] = Cmax in human at 175 mg, po QID administered on day 1 followed by 2-days wash out period after which dosing continued up to day 11 measured on day 1; type: ADME, organism-based; design: dose 175 mg, route oral; conditions: in vivo; summary of the method: as §2
[11] = Cmax in human at 175 mg, po QID administered on day 1 followed by 2-days wash out period after which dosing continued up to day 11 measured on day 4; type: ADME, organism-based; design: dose 175 mg, route oral; conditions: in vivo; summary of the method: as §2
[12] = Cmin in human at 175 mg, po QID administered on day 1 followed by 2-days wash out period after which dosing continued up to day 11 measured on day 1 at 6 hrs; type: ADME, organism-based; conditions: in vivo, read-out: Cmin; summary of the method: as §2
[13] = Tmax in human at 100 mg, po BID administered on day 1 followed by 2-day wash out period after which dosing continued up to day 11 measured on day 4; type: ADME, organism-based; conditions: in vivo
Summary of the method: (§3)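 Double-blind, placebo-controlled, randomized multiple oral dose study in healthy male volunteers (cohorts of eight; six active, two placebo). Dose given on day 1, then a two-day washout, then dosing days 4–11; for the QD arm, subjects were titrated over days 1–4. Venous plasma sampled predose and 0.5, 1, 1.5, 2, 4, 6, 8, 10, 12 h postdose on days 1, 4 and 11. Tmax reported as median (min–max).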

[14] = Tmax in human at 150 mg, po BID administered on day 1 followed by 2-day wash out period after which dosing continued up to day 11 measured on day 4; type: ADME, organism-based; conditions: in vivo; summary of the method: as §3
[15] = Tmax in human at 150 mg, po TID administered on day 1 followed by 2-days wash out period after which dosing continued up to day 11 measured on day 4; type: ADME, organism-based; conditions: in vivo; summary of the method: as §3

## O=C(O)c1n[nH]c2c1C[C@H]1C[C@@H]21
Rattus norvegicus
  Activity: inactive
[1]
  clearance: 3.1 mL/min/kg
Canis familiaris
  Cmax/dose: 17.5 µM·kg/mg
[2]
  AUC at 12 h: 0.0261 µM·h
[3]
  AUC at 12 h: 0.0254 µM·h
[4]
  AUC at 12 h: 0.0611 µM·h
[5]
  half-life: 6 h
[6]
  dose excreted: 70%
[7]
  Cmax: 16.2 nM
[8]
  Cmax: 48400 nM
[9]
  Cmax: 52.6 nM
[10]
  Cmax: 52.6 nM
[11]
  Cmax: 49.9 nM
[12]
  concentration at 6 h: 4.01 nM
[13]
  Tmax: 1 h
[14]
  Tmax: 1.5 h
[15]
  Tmax: 0.5 h
